# Screening data from PubChem BioAssay.
# Compounds with a hit are over-represented: about 3.5% of the library has one in this group of screens.
# RGS4 block: inhibitors of human RGS4; P49798; HEK293 M3R/RGS4 inducible, Fluo-4 calcium flux; active compounds read high; triggered by carbachol at its EC20; B-score at 10 µM; 310,000 tested, 0.45% active;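 active means B-score, a plate-corrected calcium signal, over three deviations above library mean, with baseline fluorescence within five deviations of library mean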;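 further: RGS4 expression induced by doxycycline in cells with stable M3 receptor; B-score is computed from the integrated fluorescence ratio over baseline after carbachol; higher B-score means a larger calcium signal and so more RGS4 inhibition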
# Target sequence (P49798 whole entry, looked up): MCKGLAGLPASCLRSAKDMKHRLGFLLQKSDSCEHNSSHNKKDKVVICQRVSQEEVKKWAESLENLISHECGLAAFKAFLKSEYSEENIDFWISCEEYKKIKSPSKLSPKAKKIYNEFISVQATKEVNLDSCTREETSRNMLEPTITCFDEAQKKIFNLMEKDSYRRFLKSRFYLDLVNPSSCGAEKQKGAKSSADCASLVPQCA
# MrgX1 ag: agonists of human MrgX1 receptor; B-score at 10 µM; MrgX1-HEK293 cells, Fluo-4 calcium fluorescence, agonist mode; active compounds read high; 310,000 tested, 0.44% active; Q96LB2; AID 588627;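 active means calcium response B-score plate-corrected fluorescence ratio at least 3 library SD, with starting fluorescence B-score inside 5 SD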
# Target sequence (Q96LB2 whole entry, looked up): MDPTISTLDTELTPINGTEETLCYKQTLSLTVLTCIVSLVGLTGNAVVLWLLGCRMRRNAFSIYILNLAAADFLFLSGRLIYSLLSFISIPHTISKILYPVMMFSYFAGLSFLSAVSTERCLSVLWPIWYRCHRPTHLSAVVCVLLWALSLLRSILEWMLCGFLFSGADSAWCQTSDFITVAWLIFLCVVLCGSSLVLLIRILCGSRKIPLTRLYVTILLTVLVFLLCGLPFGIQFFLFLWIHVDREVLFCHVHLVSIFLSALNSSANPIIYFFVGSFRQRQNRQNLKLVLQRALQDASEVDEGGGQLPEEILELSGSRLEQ
#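 System – MrgX1-expressing HEK293 cells · Incubation – cells plated overnight, dye loaded 0.5 h 37 °C, 0.5 h room temperature · Technique – kinetic Fluo-4 NW fluorescence of intracellular calcium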
# MrgX1 antag: blocks BAM8-22 activation of human MrgX1 receptor; Q96LB2; MRGX1-HEK293 calcium flux, Fluo-4, BAM8-22 antagonism; active compounds read low; B-score at 10 µM; 310,000 tested, 1.3% active; AID 588676;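 active means calcium-response B-score plate-corrected more than 3 library SD below zero, starting fluorescence within 5 deviations, no agonist response on first addition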;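 further: peak minus trough fluorescence over baseline after final BAM8-22 challenge near maximal dose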
# RGS4 pot: RGS4 potentiation or activation; 310,000 tested, 0.92% active; AID 463111; B-score at 10 µM; HEK293 M3R/inducible RGS4, carbachol calcium flux Fluo4; active compounds read low;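 active means B-score of the integrated calcium signal more than 4 SD below the library mean, with starting fluorescence not abnormally high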;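 further: negative B-score means reduced calcium response which marks RGS4 activation or potentiation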
#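 test system = HEK293 cells with stable M3R and inducible RGS4 | schedule = recording 10 s baseline at 1 Hz, 100 s post-agonist | technique = Fluo4-AM (2 µM) calcium-flux fluorescence, kinetic read | measure = Agonist-evoked peak-minus-minimum fluorescence over baseline, integrated ratio, B score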
# MrgX1 allo act: allosterically activates human MrgX1 receptor signaling. Q96LB2. MrgX1-HEK293, Fluo-4 calcium flux, FDSS; active compounds read high. B-score at 10 µM. 310,000 tested, 0.63% active;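 active means plate-corrected calcium response at least 3 library SD above typical, normal starting fluorescence, not activating the receptor alone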;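 further: compound read alongside a low EC10 to EC30 dose of BAM8-22 agonist; peak minus trough fluorescence over baseline measured at the second addition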
# MrgX1 ant reconf: reconfirmed antagonist of human MrgX1 receptor signaling; shares compounds with MrgX1 antag; AID 602420; remaining BAM8-22 calcium response % of control (active compounds read low), % at 10 µM; MrgX1-HEK293, BAM8-22 calcium flux, Fluo-4; active compounds read low; 2,300 tested, 19% active;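 active means remaining agonist calcium response no higher than 100% minus 3 SD of agonist-only control wells, with starting fluorescence near control levels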;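 further: agonist BAM8-22 given at a near maximal EC90 to ECmax level; peak minus minimum fluorescence divided by baseline after agonist addition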
# HEK293 Ca flux: MrgX1 antagonist counter-screen hit in parental HEK293 cells; shares compounds with MrgX1 antag; fluorescence ratio F(max-min)/F0 at 10 µM; 4,000 tested, 2% active; Fluo-4 calcium fluorescence, FDSS;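 active means duplicate-averaged calcium fluorescence ratio at least three times the standard deviation of buffer wells, a nonspecific response in parental cells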
# HEK293 Ca counter: MrgX1 allosteric activator counter-screen hit in parental HEK293 cells. shares compounds with MrgX1 antag. parental HEK293 calcium flux, Fluo-4 fluorescence ratio; active compounds read high. fluorescence ratio F(max-min)/F0 at 10 µM. 4,000 tested, 0.4% active. AID 624114;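 active means calcium fluorescence ratio, averaged over duplicates, at least 3 SD of the buffer-well ratio, meaning a nonspecific response in receptor-free cells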;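 further: untransfected parental HEK293 lacking MrgX1 used as counterscreen for MrgX1 allosteric activators; fluorescence change taken during the second addition on a kinetic imager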
# HEK293 Ca cntr2: activity in parental HEK293 cells lacking MrgX1 receptor; shares compounds with MrgX1 antag; AID 624115; 4,000 tested, 8.7% active; Fluo-4 calcium fluorescence (FDSS); active compounds read high; fluorescence ratio F(max-min)/F0 at 10 µM;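 active means calcium fluorescence ratio at least three times the spread of buffer wells, meaning a non-specific response in parental cells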
# An asterisk follows results filed as active; i = inactive; . = no result given.
SMILES,RGS4 block,MrgX1 ag,MrgX1 antag,RGS4 pot,MrgX1 allo act,MrgX1 ant reconf,HEK293 Ca flux,HEK293 Ca counter,HEK293 Ca cntr2
CCC/C(=N\NC(=O)c1ccco1)c1ccc(Cl)s1,i,i,i,i,i,.,.,.,.
COc1ccc(NS(=O)(=O)c2cccc(C(=O)NCc3ccccn3)c2)cc1,i,i,i,i,i,.,.,.,.
CNC(=O)CSc1nnc(-c2cccnc2)n1-c1ccc(C)cc1,i,i,-5.64*,i,i,i,i,i,i
COc1ccccc1N1CCN(C(=O)CN(c2ccc(C)c(C)c2)S(C)(=O)=O)CC1,i,i,-4.75*,i,i,i,i,i,i
Oc1ccc(N2CCN(C(c3ccncc3)c3nnnn3C3CCCC3)CC2)cc1 (stereo not given),i,i,-8.08*,i,i,i,i,i,i
CC(=O)c1ccc(NC(=S)NC(C)c2ccc(Cl)cc2Cl)cc1 (stereo not given),i,i,-10.3*,i,i,i,i,i,i
Cc1ccc(C)c(OCCC(=O)OCC(=O)Nc2cccc(S(=O)(=O)N3CCCC3)c2)c1,i,i,i,i,i,.,.,.,.
N=C1/C(=C\c2ccc(OC(=O)c3ccco3)cc2)C(=O)N=C2SC(N3CCCCC3)=NN12,i,i,i,i,i,.,.,.,.
Cc1ccc(NC(=O)CSCC(=O)N2CCN(Cc3ccc4c(c3)OCO4)CC2)cc1,i,i,i,i,i,.,.,.,.
CCOC(=O)CCc1c(C)nc2cc(-c3ccc(Cl)cc3)[nH]n2c1=O,i,i,-5.99*,i,i,i,i,i,i
O=C(CCl)N(c1ccccc1)c1c[nH]c2ccccc12,i,i,i,i,i,.,.,.,.
COc1ccc(/C=N/NC(=O)c2ccc(N(C)S(=O)(=O)c3ccccc3)cc2)c(OC)c1,i,i,i,i,i,.,.,.,.
COc1ccc(C2C3=C(CCCC3=O)Nc3ccc4ncccc4c32)cc1OC (stereo not given),i,i,-4.67*,i,i,i,i,i,i
Cc1ccc(S(=O)(=O)c2nc(-c3ccccc3F)oc2N2CC(C)OC(C)C2)cc1 (stereo not given),i,i,i,i,i,.,.,.,.
CC(C)N(CC#CCC1(O)c2ccccc2-c2ccccc21)CCO,i,i,-5.96*,i,i,i,i,i,i
O=C(c1ccncc1)N1N=C(c2ccc(Br)cc2)CC1c1ccccc1O (stereo not given),i,i,i,i,i,.,.,.,.
COc1ccc2nc(-c3ccc(F)cc3)sc2c1,i,i,-4.57*,i,i,i,i,i,i
O=C(O)c1ccc(N2CCCCC2)cc1,i,i,-6.4*,i,i,i,i,i,i
COc1cc(-c2nnc(CSc3nnc(Nc4ccc(C(C)C)cc4)s3)o2)cc(OC)c1OC,i,i,i,i,i,.,.,.,.
Cc1ccc(NS(=O)(=O)c2ccc(OCC(N)=O)cc2)cc1,i,i,-9.4*,i,i,i,i,i,i
CCN(CC)CCN1C(=O)C2C(C(=O)Nc3cccc(C)c3)C3C=CC2(O3)C1C(=O)NC1CCCC(C)C1C (stereo not given),i,i,i,i,i,.,.,.,.
O=C(CCCc1c[nH]c2ccccc12)NCc1ccccc1F,i,i,i,i,i,.,.,.,.
COc1ccc(-c2nnc3n2CCCCC3)cc1OC,i,i,i,i,i,.,.,.,.
O=C(O)C1CCN(C(=O)c2ccccc2N2C(=O)[C@@H]3Cc4c([nH]c5ccccc45)C(c4cccc(Cl)c4)N3C2=O)CC1 (stereo not given in full),i,i,i,i,i,.,.,.,.
